Reference: ChEMBL document CHEMBL1221294, “Novel nucleosides as potent influenza viral inhibitors” (Bioorg Med Chem, 2010)
Values after ≈ are worked out from the molar mass of the structure shown. Active and inactive are the calls of the source. No cut-off for these calls is given here.

What was measured:
Influenza B virus [1] = experiment: Antiviral activity against Influenza B virus Florida/4/2006 infected in MDCK cells at up to 100 uM; format: functional, cell-based; details: B/Florida/4/2006
Influenza A virus [2] = experiment: Antiviral activity against Influenza A virus H5N1 Vietnam/1203/2004H infected in MDCK cells at up to 100 uM; format: functional, organism-based; details: A/Viet Nam/1203/2004(H5N1)
Influenza A virus [3] = experiment: Antiviral activity against Influenza A virus H5N1 Vietnam/1203/2004H infected in MDCK cells; format: functional, organism-based; details: A/Viet Nam/1203/2004(H5N1)
MDCK = experiment: Cytotoxicity against MDCK cells; format: cell-based; details: Canis lupus familiaris
Summary of the method: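 Run in MDCK cells, two uninfected toxicity-control wells per compound concentration alongside the infected wells. Neutral red uptake in these wells is read spectrophotometrically to give an NR IC50. The wells are also examined microscopically against untreated normal cells for enlargement, granularity, rounding, detachment and similar changes. The IC50 from these observations is derived by regression analysis.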

Influenza B virus [4] = experiment: Antiviral activity against Influenza B virus Florida/4/2006 infected in MDCK cells; format: functional, cell-based; details: B/Florida/4/2006, MDCK
Influenza A virus [5] = experiment: Antiviral activity against Influenza A virus H5N1 Vietnam/1203/2004H infected in MDCK cells assessed as reduction of virus-induced cytopathogenicity by confocal microscopic analysis; format: functional, organism-based; details: A/Viet Nam/1203/2004(H5N1)
Influenza B virus [6] = experiment: Antiviral activity against Influenza B virus Florida/4/2006 infected in MDCK cells assessed as reduction of viral yeild; format: functional; details: B/Florida/4/2006, MDCK
[7] = Selectivity index, IC50 for MDCK cells to EC90 for Influenza B virus Florida/4/2006 infected in MDCK cells assessed as reduction of viral yield; format: functional
Summary of the method: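 Retest in MDCK cells of compounds active by neutral red, with virus yield reduction measured on the same plate as CPE inhibition. A known active drug is the parallel positive control. EC90 is the concentration lowering virus yield by 1 log10. SI is the ratio of cytotoxic IC50 to EC90.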

Influenza A virus [8] = experiment: Antiviral activity against Influenza A virus H5N1 Vietnam/1203/2004H infected in MDCK cells assessed as reduction of viral yeild; format: functional; details: A/Viet Nam/1203/2004(H5N1)
Influenza B virus [9] = experiment: Antiviral activity against Influenza B virus Florida/4/2006 infected in MDCK cells assessed as increase of neutral red uptake; format: functional, cell-based; details: B/Florida/4/2006, MDCK
Summary of the method: (§1)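 Neutral red dye uptake read-out run in MDCK cells. Cells not damaged by virus take up more dye, which is measured on a microplate reader. The EC50 is derived from dye uptake.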

Influenza B virus [10] = experiment: Antiviral activity against Influenza B virus Florida/4/2006 infected in MDCK cells assessed as reduction of virus-induced cytopathogenicity by confocal microscopic analysis; format: functional, cell-based; details: B/Florida/4/2006, MDCK
[11] = Selectivity index, IC50 for MDCK cells to EC50 for Influenza B virus Florida/4/2006 infected in MDCK cells assessed as reduction of virus-induced cytopathogenicity by confocal microscopic analysis; format: functional
Summary of the method: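 CPE inhibition in MDCK cells, scored microscopically. At each concentration, two uninfected treated wells are examined for morphology changes against normal control cells: enlargement, granularity, ragged edges, filmy appearance, rounding or detachment. Cytotoxic IC50 is found by regression analysis. SI = IC50/EC50.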

Influenza A virus [12] = experiment: Antiviral activity against Influenza A virus H5N1 Vietnam/1203/2004H infected in MDCK cells assessed as increase of neutral red uptake; format: functional, organism-based; details: A/Viet Nam/1203/2004(H5N1); summary of the method: as §1
[13] = Selectivity index, IC50 for MDCK cells to EC50 for Influenza B virus Florida/4/2006 infected in MDCK cells assessed as increase of neutral red uptake; format: functional
Summary of the method: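 Run in MDCK cells. Antiviral EC50 comes from neutral red uptake, since undamaged cells take up more dye, read on a microplate reader. Cytotoxicity uses neutral red in uninfected, compound-treated toxicity control wells run alongside, read spectrophotometrically to give NR IC50. SI = IC50/EC50.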

Structure (SMILES) | Activity (Influenza B virus [1]) | Activity (Influenza A virus [2]) | EC50 (Influenza A virus [3]) | IC50 (MDCK) | EC50 (Influenza B virus [4]) | also measured
C[C@]1(F)[C@@H](n2cnc3c(N)ncnc32)O[C@H](CO)[C@@]1(C)O | inactive | inactive |  |  |  | 
CC(=O)O[C@@]1(C)[C@@H](COC(=O)c2ccccc2)O[C@H](n2cnc3c(N4CCN(C)CC4)ncnc32)[C@]1(C)F | inactive | inactive |  |  |  | 
C[C@]1(O)[C@@H](CO)O[C@H](n2cnc3c(NCc4ccc(F)cc4)ncnc32)[C@]1(C)F | inactive | inactive |  |  |  | 
C[C@]1(F)[C@H](n2cnc3c(N)ncnc32)O[C@H](CO)[C@@]1(C)O |  |  | > 100 µg/mL | > 100 µg/mL | > 100 µg/mL | 
CC(=O)O[C@]1(C)[C@@H](COC(=O)c2ccccc2)O[C@@H](n2cnc3c(Cl)ncnc32)[C@]1(C)F |  |  | > 100 µg/mL | > 100 µg/mL | > 100 µg/mL | 
CC(=O)O[C@@]1(C)[C@@H](COC(=O)c2ccccc2)O[C@H](n2cnc3c(NC4CC4)ncnc32)[C@]1(C)F | inactive | inactive |  |  |  | 
C[C@]1(O)[C@@H](CO)O[C@H](n2cnc3c(NC4CC4)ncnc32)[C@]1(C)F | inactive | inactive |  |  |  | 
CC(=O)O[C@@]1(C)[C@@H](COC(=O)c2ccccc2)O[C@@H](n2cnc3c(NC4CCC4)ncnc32)[C@]1(C)F |  |  | 23 µg/mL (≈ 46.2 µM) | > 100 µg/mL | 27 µg/mL (≈ 54.3 µM) | 
C[C@]1(O)[C@@H](CO)O[C@H](n2cnc3c(NCC4CC4)ncnc32)[C@]1(C)F | inactive | inactive |  |  |  | 
C[C@]1(O)[C@@H](CO)O[C@H](n2cnc3c(O)ncnc32)[C@]1(C)F | inactive | inactive |  |  |  | 
CC(=O)O[C@@]1(C)[C@@H](COC(=O)c2ccccc2)O[C@H](n2cnc3c(NCc4ccc(F)cc4)ncnc32)[C@]1(C)F | inactive | inactive |  |  |  | 
CC(=O)O[C@@]1(C)[C@@H](COC(=O)c2ccccc2)O[C@H](n2cnc3c(Cl)ncnc32)[C@]1(C)F | inactive | inactive |  |  |  | 
C[C@]1(O)[C@@H](CO)O[C@H](n2cnc3c(N4CCOCC4)ncnc32)[C@]1(C)F | inactive | inactive |  |  |  | 
CC(=O)O[C@@]1(C)[C@@H](COC(=O)c2ccccc2)O[C@@H](n2cnc3c(O)ncnc32)[C@]1(C)F |  |  | 33 µg/mL (≈ 74.3 µM) | > 100 µg/mL | 65 µg/mL (≈ 146 µM) | 
CCOc1ncnc2c1ncn2[C@@H]1O[C@H](COC(=O)c2ccccc2)[C@](C)(OC(C)=O)[C@@]1(C)F |  |  | 48 µg/mL (≈ 102 µM) | > 100 µg/mL | > 100 µg/mL | 
CCOc1ncnc2c1ncn2[C@H]1O[C@H](CO)[C@](C)(O)[C@@]1(C)F | inactive | inactive |  |  |  | 
CC(=O)O[C@@]1(C)[C@@H](COC(=O)c2ccccc2)O[C@@H](n2cnc3c(NCC4CC4)ncnc32)[C@]1(C)F |  |  | 32 µg/mL (≈ 64.3 µM) | > 100 µg/mL | 17 µg/mL (≈ 34.2 µM) | 

Structure (SMILES) | Activity (Influenza B virus [1]) | Activity (Influenza A virus [2]) | EC50 (Influenza A virus [3]) | IC50 (MDCK) | EC50 (Influenza B virus [4]) | also measured
CC(=O)O[C@@]1(C)[C@@H](COC(=O)c2ccccc2)O[C@H](n2cnc3c(NC4CCC4)ncnc32)[C@]1(C)F | inactive | inactive |  |  |  | 
CC(=O)O[C@@]1(C)[C@@H](COC(=O)c2ccccc2)O[C@@H](n2cnc3c(NC4CC4)ncnc32)[C@]1(C)F |  |  | 50 µg/mL (≈ 103 µM) | > 100 µg/mL | 20 µg/mL (≈ 41.4 µM) | 
CC(=O)O[C@@]1(C)[C@@H](COC(=O)c2ccccc2)O[C@@H](n2cnc3c(NCc4ccco4)ncnc32)[C@]1(C)F |  |  | 31 µg/mL (≈ 59.2 µM) | > 100 µg/mL | 32 µg/mL (≈ 61.1 µM) | 
CC(=O)O[C@@]1(C)[C@@H](COC(=O)c2ccccc2)O[C@H](n2cnc3c(O)ncnc32)[C@]1(C)F | inactive | inactive |  |  |  | 
CN1CCN(c2ncnc3c2ncn3[C@H]2O[C@H](CO)[C@](C)(O)[C@@]2(C)F)CC1 | inactive | inactive |  |  |  | 
CCOc1ncnc2c1ncn2[C@H]1O[C@H](COC(=O)c2ccccc2)[C@](C)(OC(C)=O)[C@@]1(C)F | inactive | inactive |  |  |  | 
CC(=O)O[C@@]1(C)[C@@H](COC(=O)c2ccccc2)O[C@@H](n2cnc3c(N4CCOCC4)ncnc32)[C@]1(C)F |  |  | 24 µg/mL (≈ 46.7 µM) | > 100 µg/mL | 25 µg/mL (≈ 48.7 µM) | 
CC(=O)O[C@@]1(C)[C@@H](COC(=O)c2ccccc2)O[C@@H](n2cnc3c(N4CCN(C)CC4)ncnc32)[C@]1(C)F |  |  | > 100 µg/mL | > 100 µg/mL | 42 µg/mL (≈ 79.8 µM) | 
C[C@]1(O)[C@@H](CO)O[C@H](n2cnc3c(NCc4ccco4)ncnc32)[C@]1(C)F | inactive | inactive |  |  |  | 
CC(=O)O[C@@]1(C)[C@@H](COC(=O)c2ccccc2)O[C@@H](n2cnc3c(NCc4ccc(F)cc4)ncnc32)[C@]1(C)F |  |  | 32 µg/mL (≈ 58 µM) | 36 µg/mL (≈ 65.3 µM) | 30 µg/mL (≈ 54.4 µM) | 
CC(=O)O[C@]1(C)[C@@H](COC(=O)c2ccccc2)O[C@H](n2cnc3c(Cl)ncnc32)[C@]1(C)F | inactive | inactive |  |  |  | 
CC(=O)O[C@@]1(C)[C@@H](COC(=O)c2ccccc2)O[C@@H](n2cnc3c(Cl)ncnc32)[C@]1(C)F |  |  | 7.1 µg/mL (≈ 15.3 µM) | 18 µg/mL (≈ 38.9 µM) | 3.7 µg/mL (≈ 7.99 µM) | EC50 (Influenza A virus [5]): 1.26 µg/mL (≈ 2.72 µM); EC90 (Influenza B virus [6]): 6.3 µg/mL (≈ 13.6 µM); Ratio IC50/EC50 [7]: 2.9; EC90 (Influenza A virus [8]): 4.4 µg/mL (≈ 9.51 µM); EC50 (Influenza B virus [9]): 1.2 µg/mL (≈ 2.59 µM); EC50 (Influenza B virus [10]): 1.2 µg/mL (≈ 2.59 µM); Ratio IC50/EC50 [11]: 15; EC50 (Influenza A virus [12]): 1.76 µg/mL (≈ 3.8 µM); Ratio IC50/EC50 [13]: 15
CC(=O)O[C@@]1(C)[C@@H](COC(=O)c2ccccc2)O[C@H](n2cnc3c(NCC4CC4)ncnc32)[C@]1(C)F | inactive | inactive |  |  |  | 
CC(=O)O[C@@]1(C)[C@@H](COC(=O)c2ccccc2)O[C@H](n2cnc3c(N4CCOCC4)ncnc32)[C@]1(C)F | inactive | inactive |  |  |  | 
CC(=O)O[C@@]1(C)[C@@H](COC(=O)c2ccccc2)O[C@H](n2cnc3c(NCc4ccco4)ncnc32)[C@]1(C)F | inactive | inactive |  |  |  | 
C[C@]1(O)[C@@H](CO)O[C@H](n2cnc3c(NC4CCC4)ncnc32)[C@]1(C)F | inactive | inactive |  |  |  | 
